# Calls of active or inactive are those of the source. The rule behind the calls is not given here.
# Columns and labels:
# [1] = molecular target: T1, Peroxisome proliferator-activated receptor alpha (Homo sapiens, UniProt Q07869); experiment: Agonist activity at recombinant human PPARalpha LBD (168 to 468 residues) expressed in African green monkey COS-1 cells incubated for 18 hrs by luciferase reporter gene assay; format: cell-based
# T1 sequence (Q07869 whole entry): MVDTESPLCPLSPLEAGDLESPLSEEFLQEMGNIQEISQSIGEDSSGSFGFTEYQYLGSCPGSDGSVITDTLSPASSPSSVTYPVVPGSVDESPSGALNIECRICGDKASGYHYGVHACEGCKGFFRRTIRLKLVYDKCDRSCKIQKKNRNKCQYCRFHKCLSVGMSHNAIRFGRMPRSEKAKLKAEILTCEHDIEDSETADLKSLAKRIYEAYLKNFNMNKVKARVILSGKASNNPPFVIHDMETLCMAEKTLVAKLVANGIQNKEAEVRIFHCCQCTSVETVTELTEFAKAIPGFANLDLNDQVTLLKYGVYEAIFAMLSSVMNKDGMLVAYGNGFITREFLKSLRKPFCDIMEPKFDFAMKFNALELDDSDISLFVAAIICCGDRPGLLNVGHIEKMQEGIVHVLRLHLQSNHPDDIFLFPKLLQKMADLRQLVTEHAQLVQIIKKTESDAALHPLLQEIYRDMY
# How it was run: (§1)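 Transient Gal4 one-hybrid assay in COS-1 cells (7×10^4 per well), transfected 24 h after seeding. Plasmids were Gal4-DBD fused to the human nuclear receptor LBD, a 5×UAS-SV40 luciferase reporter and pRL-CMV Renilla control. Ligand in DMSO (final 0.1%) was added 5 h post-transfection. Dual-luciferase activity was read after 18 h, expressed as RLU, from three biological replicates in quadruplicate.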
# [2] = molecular target: T2, Oxysterols receptor LXR-beta (Homo sapiens) (UniProt P55055); experiment: Agonist activity at recombinant human LXRbeta LBD (155 to 461 residues) expressed in African green monkey COS-1 cells at 25 to 50 uM incubated for 18 hrs by luciferase reporter gene assay; format: cell-based; details: dose 25-50 µM; how it was run: as §1
# T2 sequence (whole entry): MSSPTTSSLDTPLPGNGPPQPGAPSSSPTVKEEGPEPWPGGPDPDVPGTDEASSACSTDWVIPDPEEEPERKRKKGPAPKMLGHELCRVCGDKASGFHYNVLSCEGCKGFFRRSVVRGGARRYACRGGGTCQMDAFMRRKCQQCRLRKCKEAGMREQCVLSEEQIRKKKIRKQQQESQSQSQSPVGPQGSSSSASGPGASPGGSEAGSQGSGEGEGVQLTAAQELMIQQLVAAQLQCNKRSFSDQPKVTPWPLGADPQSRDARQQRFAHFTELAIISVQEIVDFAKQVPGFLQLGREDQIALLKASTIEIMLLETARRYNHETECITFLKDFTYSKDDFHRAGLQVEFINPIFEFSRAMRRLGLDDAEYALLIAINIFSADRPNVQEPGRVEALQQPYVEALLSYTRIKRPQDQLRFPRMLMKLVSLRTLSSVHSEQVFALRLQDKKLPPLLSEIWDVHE
# [3] = molecular target: T3, Peroxisome proliferator-activated receptor alpha (Homo sapiens) (UniProt Q07869); experiment: Agonist activity at human PPARalpha in human HuH-7 cells assessed as increase in CPT1A gene expression at 50 uM incubated for 24 hrs by SYBR-green based qPCR analysis; format: cell-based; details: filed as agonist
# T3 sequence (whole entry): T1 sequence (Q07869 whole entry)
# How it was run: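 Cells were seeded at 2×10^5 per well and treated 24 h later with compound in DMSO (final 0.1%). The next day, cells were washed and scraped into RLT buffer. RNA was isolated, and target gene mRNA was quantified by SYBR-green qPCR with specific primers.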
# [4] = molecular target: T3, Peroxisome proliferator-activated receptor alpha (Homo sapiens); experiment: Agonist activity at human PPARalpha in 8 day differentiated human SGBS cells assessed as increase in PLIN1 gene expression at 25 uM incubated for 24 hrs by SYBR-green based qPCR analysis; format: cell-based
# How it was run: (§2)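 SGBS preadipocytes were seeded at passage P6-P8 and grown to confluence. They were differentiated for 4 days in Quickdiff (3FC plus dexamethasone, IBMX and rosiglitazone), then kept in 3FC with medium renewed every fourth day. On day 8, cells were stimulated for 24 h in 3FC with compound:BSA or rosiglitazone. SYBR-green qPCR used gene-specific primers. Data are mean ± SEM of three biological replicates in duplicate.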
# [5] = molecular target: T3, Peroxisome proliferator-activated receptor alpha (Homo sapiens); experiment: Agonist activity at human PPARalpha in 8 day differentiated human SGBS cells assessed as increase in […] gene expression at 25 uM incubated for 24 hrs by SYBR-green based qPCR analysis; format: cell-based; details: filed as agonist; how it was run: as §2
# SGBS [6] = experiment: Induction of adipogenesis in 8 day differentiated human SGBS cells assessed as increase in FABP4 mRNA expression at 25 uM measured upto 12 days by qRT-PCR analysis; format: functional, cell-based; details: time day <=12
# How it was run: (§3)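 SGBS cells were grown to confluence (day 0). Quickdiff medium was supplemented with compound or rosiglitazone for 4 days, followed by 3FC medium. DMSO or DMSO:BSA served as control. RNA was harvested on days 0, 4, 8 and 12, and expression was measured by SYBR-green qPCR. Data are mean ± SEM of at least three biological replicates in duplicate.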
# SGBS [7] = experiment: Induction of adipogenesis in 8 day differentiated human SGBS cells assessed as increase in CD36 mRNA expression at 25 uM measured upto 12 days by qRT-PCR analysis; format: functional, cell-based; details: time day <=12; how it was run: as §3
# [8] = molecular target: T4, Peroxisome proliferator-activated receptor gamma (Homo sapiens) (UniProt P37231); experiment: Agonist activity at human PPARgamma in 8 day differentiated human SGBS cells assessed as decrease in TNF gene expression at 25 uM incubated for 24 hrs by SYBR-green based qPCR analysis; format: cell-based; details: filed as agonist
# T4 sequence (whole entry): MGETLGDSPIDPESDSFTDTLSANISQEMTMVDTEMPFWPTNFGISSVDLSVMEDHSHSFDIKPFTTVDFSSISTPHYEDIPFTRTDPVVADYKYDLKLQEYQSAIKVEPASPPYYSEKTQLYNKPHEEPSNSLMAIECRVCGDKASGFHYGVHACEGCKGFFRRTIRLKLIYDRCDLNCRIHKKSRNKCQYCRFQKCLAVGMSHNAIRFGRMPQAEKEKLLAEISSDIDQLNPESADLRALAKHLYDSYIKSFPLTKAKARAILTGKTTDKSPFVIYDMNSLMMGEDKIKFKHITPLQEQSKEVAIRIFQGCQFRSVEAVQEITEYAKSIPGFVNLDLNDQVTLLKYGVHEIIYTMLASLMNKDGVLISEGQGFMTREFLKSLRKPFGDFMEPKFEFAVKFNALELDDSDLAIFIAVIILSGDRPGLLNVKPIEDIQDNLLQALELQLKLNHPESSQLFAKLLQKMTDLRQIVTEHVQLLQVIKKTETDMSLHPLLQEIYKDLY
# [9] = molecular target: T4, Peroxisome proliferator-activated receptor gamma (Homo sapiens); experiment: Agonist activity at human PPARgamma in 8 day differentiated human SGBS cells assessed as increase in IRS1 gene expression at 25 uM incubated for 24 hrs by SYBR-green based qPCR analysis; format: cell-based; details: filed as agonist
# [10] = molecular target: T4, Peroxisome proliferator-activated receptor gamma (Homo sapiens); experiment: Agonist activity at human PPARgamma in 8 day differentiated human SGBS cells assessed as increase in SLC2A4 gene expression at 25 uM incubated for 24 hrs by SYBR-green based qPCR analysis; format: cell-based; details: filed as agonist
smiles,measurement,setting,value
CCCCCCCC(=O)/C=C/CCCCCC(=O)O,EC50,[1],20 µM
same,Activity,[2],inactive
same,Activity,[3],Active
same,Activity,[4],inactive
same,Activity,[5],Active
same,Activity,SGBS [6],Active
same,Activity,SGBS [7],Active
same,Activity,[8],Active
same,Activity,[9],Active
same,Activity,[10],Active
CCCCC/C=C/C(=O)CCCCCCCC(=O)O,EC50,[1],26 µM
same,Activity,[2],inactive
same,Activity,[3],Active
same,Activity,[4],inactive
same,Activity,[5],Active
same,Activity,SGBS [6],Active
same,Activity,SGBS [7],Active
same,Activity,[8],Active
same,Activity,[9],Active
same,Activity,[10],Active

# — ChEMBL document CHEMBL4715825, “Synthesis and biological evaluations of marine oxohexadecenoic acids: PPARα/γ dual agonism and anti-diabetic target gene effects” (Eur J Med Chem, 2018)
